Compound activity deposited in PubChem by Sanford-Burnham Center for Chemical Genomics.
An excerpt weighted towards active compounds, which were near 2.3% of everything screened.
LMPTP block: LMPTP (human) inhibition; inhibition, % at 20 µM; 360,000 tested, 0.22% active; P24666; recombinant LMPTP-A, OMFP fluorogenic substrate, fluorescence intensity;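 active = compounds that cut the enzyme signal by at least half of the control window in the single-dose screen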
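material = LMPTP-A | quantity = 0.625 nM enzyme | reagent = OMFP substrate, 400 µM final | buffer or medium = Bis-Tris pH 6.0, DTT, detergent | detection = endpoint fluorescence intensity from OMFP dephosphorylation | dosing = single 20 µM dose | read-out basis = % inhibition relative to no-enzyme and uninhibited control wells | control set = no-enzyme and uninhibited controls | timing = 50 min at room temperature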
Rpn11 block: inhibitors of human proteasome Rpn11; 360,000 tested, 0.59% active; AID 588493; O00487; human 26S proteasome, Ub4-pepOG fluorescence polarization; 20S core pre-blocked with epoxomicin; inhibition, % at 20 µM;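 active = inhibition at 20 µM, scaled to each plate's controls, above about 33%, limit read from the data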
Target sequence (O00487 whole entry, looked up): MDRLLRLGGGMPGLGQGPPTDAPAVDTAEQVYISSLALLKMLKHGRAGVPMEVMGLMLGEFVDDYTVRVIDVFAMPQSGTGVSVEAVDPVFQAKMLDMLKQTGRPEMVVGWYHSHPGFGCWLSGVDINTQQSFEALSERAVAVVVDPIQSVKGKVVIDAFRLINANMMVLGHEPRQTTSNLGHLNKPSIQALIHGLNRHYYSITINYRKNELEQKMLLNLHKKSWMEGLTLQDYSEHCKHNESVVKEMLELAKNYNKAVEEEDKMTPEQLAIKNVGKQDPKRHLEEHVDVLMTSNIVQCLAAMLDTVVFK
STEP block: blocks human striatal-enriched tyrosine phosphatase | P54829 | recombinant STEP, OMFP fluorogenic substrate, fluorescence | inhibition, % at 20 µM | 360,000 tested, 0.25% active | AID 588621;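 active = inhibition at 20 µM, scaled per plate between control wells, above about 37%, limit read from the data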
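Measure: Control-normalized % inhibition with plate pattern correction | Test system: STEP phosphatase, cell-free reaction | Medium: pH 6.0 Bis-Tris with DTT and Tween 20 | Technique: Fluorescence, 480/540 nm | Times: Reaction 20 min, ambient temperature | Doses: Single compound dose of 20 µM, 1% DMSO final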
DNMT1 inh: DNMT1 (human) enzyme inhibition; P26358; DNMT1 molecular beacon, Hinp1I cleavage, fluorescence; inhibition (reported as % activation of signal), % at 10 µM; 360,000 tested, 0.83% active; AID 588458; in the data active = inhibition above about 50%
Scp1 inh: Scp-1 (human) phosphatase inhibition | Q9GZU7 | Recombinant Scp1, phosphopeptide, malachite green phosphate absorbance | inhibition, % at 20 µM | 340,000 tested, 0.88% active | AID 493091;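 active = inhibition above about 50% at 20 µM, limit read from the data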
Target sequence (Q9GZU7 76-261 limits assumed): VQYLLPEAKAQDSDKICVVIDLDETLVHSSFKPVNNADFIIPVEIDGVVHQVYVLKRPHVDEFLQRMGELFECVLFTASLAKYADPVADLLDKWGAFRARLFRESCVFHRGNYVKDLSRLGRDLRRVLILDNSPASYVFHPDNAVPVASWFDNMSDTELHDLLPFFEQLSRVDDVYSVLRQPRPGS
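System: SCP-1 catalytic domain; Reagent: Phospho 17-mer peptide substrate; Doses: one concentration, 20 µM, with 1.0% DMSO; Incubation: 45 min room-temperature reaction, 5 min colour, 30 min stabiliser; Signal: Phosphate-binding colour reagent, absorbance read at 630 nm.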
SUMO1 PPI mod: alters human SUMO1 binding to SIM partners | 360,000 tested, 0.33% active | P63165 | inhibition, % at 20 µM | SUMO1 binding to a labelled peptide, TR-FRET, 1 h; in the data active = inhibition above about 37%
Target sequence (P63165 whole entry, looked up): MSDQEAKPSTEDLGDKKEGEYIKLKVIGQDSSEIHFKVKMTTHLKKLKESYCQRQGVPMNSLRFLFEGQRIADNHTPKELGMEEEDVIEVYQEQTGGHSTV
Rpn11 confirm: confirmation of human proteasome Rpn11 inhibitors; AID 602318; purified human 26S proteasome, Ub4-pepOG fluorescence polarization; proteasome pretreated with epoxomicin; 1,900 tested, 29% active; inhibition, % at 20 µM; shares compounds with Rpn11 block
MMP-2 inh: counter-screen for RPN11 inhibitors: inhibition of human MMP-2; shares compounds with Rpn11 block; recombinant MMP-2, FRET peptide cleavage fluorescence; inhibition, % at 20 µM; 1,900 tested, 4% active; AID 602330;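 also: human MMP-2 activated beforehand with APMA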
Thrombin inh: counter-screen for RPN11 inhibitors: inhibition of bovine thrombin. shares compounds with Rpn11 block. bovine thrombin cleavage of Ub4-pepOG, fluorescence polarization. inhibition, % at 20 µM. 1,900 tested, 13% active;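 active = mean inhibition at least 40% at 20 µM, or signal 3 deviations below plate average, so some actives read negative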
Large screens that a line does not name were inactive (follow-up assays come after a bar, where shown). Rule as the data show it, unless noted: active = inhibition above about 40%; inactive = the rest.

COc1cc(C(=O)Nc2nnc(-c3sccc3C)s2)cc(OC)c1OC	Rpn11 block 174 | Rpn11 confirm inactive | MMP-2 inh inactive | Thrombin inh 64
Cc1cc2c(=Cc3ccc(N(C)C)cc3)c3ccccc3n2[n+]1C	Rpn11 block 177 | Rpn11 confirm 135 | MMP-2 inh inactive | Thrombin inh 145
CCN(CC)S(=O)(=O)c1ccc2[nH]c(=O)cc(C(=O)Nc3ccccc3N3CCOCC3)c2c1	none
C=CCn1c(N/N=C/c2ccc(O)cc2)nc2ccccc2c1=O	none
CC(C)(C)S(=O)N1Cc2cc(C(=O)N[C@@H]3CCN(Cc4ccccc4)C3)nc(-c3cccc(-c4cc5ccccc5o4)c3)c2[C@@H]1CCO (some centres undefined)	Rpn11 block 68 (no result: Scp1 inh) | Rpn11 confirm inactive | MMP-2 inh inactive | Thrombin inh inactive
COC(=O)c1[nH]c2ccc(C)cc2c1NC(=O)CN1CCCc2ccccc21	Rpn11 block 66 | Rpn11 confirm 48 | MMP-2 inh inactive | Thrombin inh inactive
Cc1ccc(S(=O)(=O)CCC(=O)Nc2cccc(C)c2)cc1	none
CCOc1ccccc1NC(=O)C(OC(=O)c1ccc(NC(=O)CC#N)cc1)c1ccccc1 (centres undefined)	Rpn11 block 45 | Rpn11 confirm inactive | MMP-2 inh inactive | Thrombin inh inactive
O=C(O)c1nc(N2CCCC2)ncc1Cl	none
CCC(c1nnnn1Cc1ccco1)N(CCc1ccccc1)Cc1cc2cc(C)ccc2[nH]c1=O (centres undefined)	none
O=c1ccc2cccc([N+](=O)[O-])c2[nH]1	none (no result: Scp1 inh)
CCNC(=O)C1(C)CCCN1C(=O)c1cnc2ccccc2n1 (centres undefined)	none (no result: Scp1 inh)
Cc1cc(C)c(C#N)c(SC(F)F)n1	none
COc1cc([N+](=O)[O-])cc(/C=N/NC(=O)c2ccc(NC(=O)c3ccc(C)cc3)cc2)c1O	Rpn11 block 42 | Rpn11 confirm inactive | MMP-2 inh inactive | Thrombin inh inactive
COc1ccc(C(C#N)=Cc2ccc(N(C)CCC#N)cc2)cc1	none (no result: Scp1 inh)
O=C(NNC1CC(=O)N(c2ccccc2)C1=O)c1ccccc1Cl (centres undefined)	none
NC(=O)CCC(NS(=O)(=O)c1ccc(Cl)cc1)C(=O)NCC1CCCCC1 (centres undefined)	none
O=c1c2c(nc3n1CCS3)c1cc(F)ccc1n2Cc1cc(=O)n2cc(Cl)ccc2n1	none (no result: LMPTP block, Rpn11 block, STEP block, DNMT1 inh, SUMO1 PPI mod)
CN(C)/N=C/C=C1\CCC/C(=C/c2cccs2)C1=O	Rpn11 block 95 | Rpn11 confirm inactive | MMP-2 inh inactive | Thrombin inh inactive
CCc1occc(=O)c1Oc1cc(NN2CCCCC2)c([N+](=O)[O-])cc1[N+](=O)[O-]	none
COc1ccc(C(=O)CC(C(=O)O)c2ccc(OC)c(OC)c2)cc1OC (centres undefined)	none (no result: Scp1 inh)
Cc1nnn(C23CC4CC(CC(CC(=O)Nc5ccc(C)c(C)c5)(C4)C2)C3)n1	none
Cn1ccnc1SCC(=O)Nc1nc2c(F)c(F)c(F)cc2s1	none
N#CC(C#N)=Cc1ccc(-c2ccc(S(=O)(=O)N=C(N)N)cc2)o1	Rpn11 block 46 | Rpn11 confirm inactive | MMP-2 inh 76 | Thrombin inh inactive
O=C(Nc1cccc2nsnc12)c1ccc(-c2cccc(Cl)c2)o1	Rpn11 block 72 | Rpn11 confirm inactive | MMP-2 inh inactive | Thrombin inh inactive
COc1ccc(/C=C/C(=O)OCC(=O)NC2CCCCC2C)c(OC)c1 (centres undefined)	none
Cc1nc(SCc2nc3ccccc3[nH]2)c2oc3cc(Br)ccc3c2n1	Rpn11 block 83 | Rpn11 confirm 45 | MMP-2 inh inactive | Thrombin inh 43
NS(=O)(=O)c1ccc2nc(NC(=O)Nc3ccc(F)cc3)sc2c1	Rpn11 block 67 | Rpn11 confirm inactive | MMP-2 inh inactive | Thrombin inh inactive
CCOC(=O)CCC(=O)Nc1ccc([N+](=O)[O-])cc1C	Rpn11 block 138 | Rpn11 confirm inactive | MMP-2 inh inactive | Thrombin inh inactive
COc1cc(NC(=O)CN(C)S(=O)(=O)c2ccc(C)cc2)cc(OC)c1	Rpn11 block 38 | Rpn11 confirm inactive | MMP-2 inh inactive | Thrombin inh inactive
COc1ccc(C#Cc2ccc3c(c2)O[C@@H](CN(C)C(=O)Nc2cccc(OC)c2)[C@H](C)CN([C@@H](C)CO)S3(=O)=O)cc1	Rpn11 block 47 (no result: Scp1 inh) | Rpn11 confirm 41 | MMP-2 inh inactive | Thrombin inh inactive
Cn1c(-c2c(N)n(CCc3ccccc3)c3nc4ccccc4nc23)nc2ccccc21	Rpn11 block 46 | Rpn11 confirm inactive | MMP-2 inh inactive | Thrombin inh inactive
O=C(C=Cc1ccco1)c1cc(Cl)ccc1O	none
CC(=O)c1ccc(OCCCC(=O)Nc2ccc(S(=O)(=O)N3CCOCC3)cc2)cc1	none
CC(=O)Nc1ccc(C(=O)N2CCCCC2c2cc(C(=O)NCc3ccc(F)cc3)no2)cc1 (centres undefined)	none (no result: Scp1 inh)
O=C(Cc1ccc(F)cc1)Nc1nnc(-c2ccc(F)cc2)o1	none
COc1ccc(NC(=O)c2cccc3c(-c4cccnc4)coc23)cc1	Rpn11 block 63 (no result: Scp1 inh) | Rpn11 confirm 42 | MMP-2 inh inactive | Thrombin inh inactive
COC1=C/C(=C/c2c(N)n3nc(CC(=O)N4CCCC4)sc3nc2=O)C=CC1=O	Rpn11 block 70 | Rpn11 confirm inactive | MMP-2 inh inactive | Thrombin inh inactive
COc1cccc(NC(=O)N(C)C[C@H]2Oc3cc(C#Cc4ccncc4)ccc3S(=O)(=O)N([C@H](C)CO)C[C@H]2C)c1	none (no result: Scp1 inh)
C[C@@H]1CN([C@@H](C)CO)C(=O)c2cc(Br)cnc2O[C@H]1CN(C)C(=O)Nc1ccc2c(c1)OCO2	none (no result: Scp1 inh)
CCOC1=C/C(=C/c2c(N)n3nc(CC(=O)N4CCCC4)sc3nc2=O)C=CC1=O	Rpn11 block 71 | Rpn11 confirm inactive | MMP-2 inh inactive | Thrombin inh inactive
COCCCn1c(=O)/c(=C\c2cccc(OC)c2OC)s/c1=C(/C#N)C(=O)Nc1ccc(C(=O)O)cc1	Rpn11 block 102 | Rpn11 confirm 46 | MMP-2 inh inactive | Thrombin inh 86
